# Source: ChEMBL document CHEMBL1123428, “In vitro labeling of serotonin-S2 receptors: synthesis and binding characteristics of [3H]-7-aminoketanserin” (J Med Chem, 1986)
# What was measured:
# [1] = Half life time was determined; type: ADME
# How it was run: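 Kinetics of [3H]-7-aminoketanserin at rat frontal cortex receptors, membrane-bound (M+L+P) or CHAPS/salt-solubilized. Association ran for 20 min. Dissociation was started by adding a 1000-fold excess of pipamperone and treated as first-order. Means ± SD of independent triplicate experiments.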
# [2] = target: T1, Adrenergic receptor alpha-1 (Rattus norvegicus, UniProt P15823+P23944+P43140); experiment: Compound was evaluated for binding activity against [3H]-WB- 4101 as radioligand for alpha-1 adrenergic receptor; type: protein assay
# T1 sequence (P15823 whole entry): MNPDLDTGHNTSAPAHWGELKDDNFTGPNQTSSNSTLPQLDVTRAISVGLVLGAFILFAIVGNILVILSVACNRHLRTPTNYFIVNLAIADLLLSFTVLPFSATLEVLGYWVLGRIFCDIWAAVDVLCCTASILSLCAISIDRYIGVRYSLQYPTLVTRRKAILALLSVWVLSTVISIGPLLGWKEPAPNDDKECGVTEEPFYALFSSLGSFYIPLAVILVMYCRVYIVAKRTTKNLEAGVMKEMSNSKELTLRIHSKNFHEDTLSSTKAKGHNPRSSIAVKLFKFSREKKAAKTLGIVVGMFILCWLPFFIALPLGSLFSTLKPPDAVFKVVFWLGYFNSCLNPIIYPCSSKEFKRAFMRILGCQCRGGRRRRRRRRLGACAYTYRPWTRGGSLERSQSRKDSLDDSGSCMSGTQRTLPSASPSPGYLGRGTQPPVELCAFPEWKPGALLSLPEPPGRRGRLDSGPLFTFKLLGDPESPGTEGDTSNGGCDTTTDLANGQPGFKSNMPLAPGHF
# T1 sequence (P23944 whole entry): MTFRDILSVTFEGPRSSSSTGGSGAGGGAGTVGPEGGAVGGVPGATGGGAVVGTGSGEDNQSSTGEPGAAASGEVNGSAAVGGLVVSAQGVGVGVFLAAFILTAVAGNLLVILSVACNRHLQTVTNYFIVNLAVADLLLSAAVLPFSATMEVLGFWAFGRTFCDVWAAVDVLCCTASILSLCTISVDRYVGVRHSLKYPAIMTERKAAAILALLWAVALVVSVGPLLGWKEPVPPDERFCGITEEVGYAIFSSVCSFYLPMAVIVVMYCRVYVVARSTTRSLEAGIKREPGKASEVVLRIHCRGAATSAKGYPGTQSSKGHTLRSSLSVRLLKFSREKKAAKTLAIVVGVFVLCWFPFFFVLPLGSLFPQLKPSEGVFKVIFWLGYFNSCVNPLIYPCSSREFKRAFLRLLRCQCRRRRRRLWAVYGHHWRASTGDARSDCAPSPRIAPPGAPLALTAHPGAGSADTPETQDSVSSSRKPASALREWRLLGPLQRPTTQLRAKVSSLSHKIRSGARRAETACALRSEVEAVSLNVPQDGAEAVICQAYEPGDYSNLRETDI
# T1 sequence (P43140 whole entry): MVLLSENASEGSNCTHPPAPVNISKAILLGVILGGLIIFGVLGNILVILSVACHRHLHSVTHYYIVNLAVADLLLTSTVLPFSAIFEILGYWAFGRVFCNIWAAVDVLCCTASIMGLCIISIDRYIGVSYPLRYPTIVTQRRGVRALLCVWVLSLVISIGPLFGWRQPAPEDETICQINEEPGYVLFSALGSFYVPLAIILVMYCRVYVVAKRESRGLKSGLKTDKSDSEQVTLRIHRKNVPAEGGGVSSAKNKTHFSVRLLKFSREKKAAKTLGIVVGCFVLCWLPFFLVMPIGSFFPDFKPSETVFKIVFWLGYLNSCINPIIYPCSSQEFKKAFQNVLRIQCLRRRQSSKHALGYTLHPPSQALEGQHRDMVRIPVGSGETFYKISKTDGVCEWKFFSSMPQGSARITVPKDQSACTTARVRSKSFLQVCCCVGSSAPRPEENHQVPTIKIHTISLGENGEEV
# How it was run: (§1)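 Filtration binding technique applied to rat or guinea pig brain tissue. Tissues, buffers, radioligands and incubation conditions per earlier methods. Ki computed using radioligand KD values from the literature.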
# [3] = target: T2, Adrenergic receptor alpha-2 (Rattus norvegicus, UniProt P22086+P19328+P22909); experiment: Compound was evaluated for binding activity against [3H]clonidine as radioligand for alpha-2 adrenergic receptor; type: protein assay; how it was run: as §1
# T2 sequence (P22086 whole entry): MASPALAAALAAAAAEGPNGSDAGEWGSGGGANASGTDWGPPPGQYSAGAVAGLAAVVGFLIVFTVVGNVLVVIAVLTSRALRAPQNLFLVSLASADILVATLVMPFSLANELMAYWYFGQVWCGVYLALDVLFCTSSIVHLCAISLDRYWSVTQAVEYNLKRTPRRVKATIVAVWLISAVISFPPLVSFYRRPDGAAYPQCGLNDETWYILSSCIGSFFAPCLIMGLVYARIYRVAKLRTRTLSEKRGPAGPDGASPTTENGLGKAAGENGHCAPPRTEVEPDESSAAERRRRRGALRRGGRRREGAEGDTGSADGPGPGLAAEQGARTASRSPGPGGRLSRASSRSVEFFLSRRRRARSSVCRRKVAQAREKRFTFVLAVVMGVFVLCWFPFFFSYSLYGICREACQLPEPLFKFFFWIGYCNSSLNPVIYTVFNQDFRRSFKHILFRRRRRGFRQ
# T2 sequence (P19328 whole entry): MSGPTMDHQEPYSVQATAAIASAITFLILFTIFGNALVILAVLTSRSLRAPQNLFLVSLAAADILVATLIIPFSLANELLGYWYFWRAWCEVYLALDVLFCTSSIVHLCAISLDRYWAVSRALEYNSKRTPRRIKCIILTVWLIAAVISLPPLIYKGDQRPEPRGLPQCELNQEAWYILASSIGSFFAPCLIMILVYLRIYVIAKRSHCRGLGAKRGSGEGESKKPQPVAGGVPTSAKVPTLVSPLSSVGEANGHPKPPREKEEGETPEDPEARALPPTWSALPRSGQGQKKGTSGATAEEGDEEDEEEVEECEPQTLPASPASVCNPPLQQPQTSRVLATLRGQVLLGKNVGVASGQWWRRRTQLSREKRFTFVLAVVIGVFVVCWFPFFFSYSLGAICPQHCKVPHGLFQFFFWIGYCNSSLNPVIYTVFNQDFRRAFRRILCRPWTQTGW
# T2 sequence (P22909 whole entry): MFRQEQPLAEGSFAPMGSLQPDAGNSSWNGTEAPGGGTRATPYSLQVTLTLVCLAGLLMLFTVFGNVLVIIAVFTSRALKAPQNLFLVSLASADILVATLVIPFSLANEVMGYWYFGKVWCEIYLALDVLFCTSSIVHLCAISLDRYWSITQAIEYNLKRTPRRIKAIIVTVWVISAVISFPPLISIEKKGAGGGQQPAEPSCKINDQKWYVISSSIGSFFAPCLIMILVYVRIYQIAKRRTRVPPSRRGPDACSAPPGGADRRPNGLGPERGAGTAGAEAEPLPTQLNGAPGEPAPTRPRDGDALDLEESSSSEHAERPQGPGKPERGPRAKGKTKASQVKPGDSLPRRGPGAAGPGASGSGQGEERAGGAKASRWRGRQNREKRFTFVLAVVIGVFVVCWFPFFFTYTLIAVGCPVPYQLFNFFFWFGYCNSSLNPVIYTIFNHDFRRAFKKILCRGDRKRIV
# Adrenergic receptor beta = Adrenergic receptor beta (Rattus norvegicus, UniProt P18090+P10608+P26255); experiment: Compound was evaluated for binding activity against [3H]dihydroalprenolol as radioligand for beta adrenergic receptor; type: protein assay; how it was run: as §1
# Histamine H1 receptor = Histamine H1 receptor (Rattus norvegicus, UniProt P31390); experiment: Compound was evaluated for binding activity against [3H]pyrilamine as radioligand for Histamine H1 receptor; how it was run: as §1
# Histamine H1 receptor, sequence (P31390 whole entry): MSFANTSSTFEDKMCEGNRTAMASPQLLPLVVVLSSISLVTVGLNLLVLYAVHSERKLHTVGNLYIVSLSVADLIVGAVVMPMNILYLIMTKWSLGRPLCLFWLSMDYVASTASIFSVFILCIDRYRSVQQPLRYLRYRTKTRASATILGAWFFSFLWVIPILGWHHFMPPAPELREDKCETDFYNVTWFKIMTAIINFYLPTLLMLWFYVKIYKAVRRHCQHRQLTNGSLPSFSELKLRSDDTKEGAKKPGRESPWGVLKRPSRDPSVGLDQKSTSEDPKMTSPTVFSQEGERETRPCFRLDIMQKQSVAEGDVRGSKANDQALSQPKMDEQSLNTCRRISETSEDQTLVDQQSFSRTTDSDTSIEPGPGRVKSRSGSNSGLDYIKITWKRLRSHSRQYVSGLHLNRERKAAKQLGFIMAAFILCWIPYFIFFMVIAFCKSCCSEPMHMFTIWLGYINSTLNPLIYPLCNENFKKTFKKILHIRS
# [4] = Compound was evaluated at membrane-bound receptor (M+L+P fraction) from rat frontal cortex; type: tissue-based
# How it was run: (§2)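 Rat frontal cortex (M+L+P) fraction, diluted 1:100 w/v, in 50 mM Tris-HCl pH 7.7. Incubated 15 min at 37 °C with 1 nM [3H]-7-aminoketanserin (final) and unlabeled drug. Stopped by rapid GF/B filtration with two ice-cold buffer rinses, then scintillation counting. IC50 from two experiments in triplicate; Ki by Cheng-Prusoff.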
# Rattus norvegicus [5] = organism: Rattus norvegicus; experiment: (§3) Number of binding sites of the receptor was determined
# How it was run: (§4)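 Saturation binding of [3H]-7-aminoketanserin to rat frontal cortex (M+L+P) fraction (three experiments) or solubilized preparation (two experiments), each in triplicate. Specific binding is total minus binding with a 1000-fold methysergide excess. Bmax and KD taken from computer-fitted Scatchard plots.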
# [6] = Binding affinity for membrane-bound 5-HT-S2 receptor; design: species or system Rattus norvegicus; how it was run: as §2
# [7] = target: T3, Serotonin 1 (5-HT1) receptor (Rattus norvegicus, UniProt P28564+P30940+P19327+P28565); experiment: Compound was evaluated for binding activity against [3H]-5-HT as radioligand for serotonin S1 receptor; type: protein assay; how it was run: as §1
# [8] = target: T3, Serotonin 1 (5-HT1) receptor; experiment: Compound was evaluated for binding activity against [3H]5-HT as radioligand for serotonin S1 receptor; type: protein assay; how it was run: as §1
# [9] = Binding affinity for detergent solubilized 5-HT-S2 receptor; design: species or system Rattus norvegicus
# How it was run: (§5)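 Rat frontal cortex microsomal fraction solubilized for 12 min at 4 °C in CHAPS/NaCl medium (13.6 mM CHAPS, 2.8 M NaCl, pH 7.2), centrifuged at 180000 g, and supernatant diluted to 1:16 w/v. Incubated 15 min at 30 °C with 2 nM [3H]-7-aminoketanserin (final) and drug. Free ligand removed by charcoal/BSA, supernatant counted. IC50 from two triplicate experiments; Ki by Cheng-Prusoff.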
# [10] = Compound was evaluated at solubilized receptor (CHAPS/salt-solubilized preparation) from rat frontal cortex; type: tissue-based; how it was run: as §5
# Rattus norvegicus [11] = organism: Rattus norvegicus; experiment: as §3; how it was run: as §4; remark: listed apart in the source
# D(2) dopamine receptor = D(2) dopamine receptor (Rattus norvegicus, UniProt P61169); experiment: Compound was evaluated for binding activity against [3H]haloperidol as radioligand for Dopamine receptor D2; how it was run: as §1
# D(2) dopamine receptor, sequence (P61169 whole entry): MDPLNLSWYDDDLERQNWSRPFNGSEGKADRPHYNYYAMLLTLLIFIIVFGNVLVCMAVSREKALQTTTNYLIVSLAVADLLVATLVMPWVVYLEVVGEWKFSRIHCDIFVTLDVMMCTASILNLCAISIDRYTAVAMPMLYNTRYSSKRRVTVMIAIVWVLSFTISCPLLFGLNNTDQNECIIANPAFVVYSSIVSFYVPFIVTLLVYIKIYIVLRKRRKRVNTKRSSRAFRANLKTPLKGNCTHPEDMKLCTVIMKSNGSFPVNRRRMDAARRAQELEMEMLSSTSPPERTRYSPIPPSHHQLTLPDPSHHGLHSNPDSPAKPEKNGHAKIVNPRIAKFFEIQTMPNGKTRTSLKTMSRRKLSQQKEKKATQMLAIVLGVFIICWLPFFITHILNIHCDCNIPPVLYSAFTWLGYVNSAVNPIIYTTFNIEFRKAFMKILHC
# [12] = target: Muscarinic acetylcholine receptor; experiment: Compound was evaluated for binding activity against [3H]dexetimide as radioligand for muscarinic-acetylcholine receptor; type: protein assay; how it was run: as §1
# [13] = target: Serotonin 2 (5-HT2) receptor (Rattus norvegicus, UniProt P30994+P08909+P14842); experiment: Evaluated for binding activity against [3H]ketanserin as radioligand for 5-hydroxytryptamine 2 receptor; type: protein assay; how it was run: as §1
# Rattus norvegicus [14] = organism: Rattus norvegicus; experiment: Compound was evaluated for its activity at solubilized receptor (CHAPS/salt-solubilized preparation) from rat frontal cortex; type: functional, organism-based; details: for IC50: Rattus norvegicus, Frontal cortex
# Rattus norvegicus [15] = organism: Rattus norvegicus; experiment: Compound was evaluated for its activity at membrane-bound receptor (M+L+P fraction) from rat frontal cortex; type: functional, organism-based; details: for IC50: Rattus norvegicus, Frontal cortex
smiles,measurement,setting,value
Nc1ccc2c(=O)n(CCN3CCC(C(=O)c4ccc(F)cc4)CC3)c(=O)[nH]c2c1,T1/2,[1],12.4 min
same,half-life,[1],7.8 min
same,-Log IC50,[2],7.82
same,Ki,[2],5.49 nM
same,-Log IC50,[3],< 6
same,-Log IC50,Adrenergic receptor beta,< 6
same,IC50,Histamine H1 receptor,2.24 nM
same,Ki,Histamine H1 receptor,1.22 nM
same,-Log IC50,[4],8.86
same,Ki,[4],0.36 nM
same,Bmax,Rattus norvegicus [5],37 fmol/mg
same,Kd,[6],0.35 nM
same,-Log IC50,[7],5.25
same,Ki,[8],4416 nM
same,Kd,[9],2.03 nM
same,-Log IC50,[10],8.35
same,Ki,[10],2.23 nM
same,Bmax,Rattus norvegicus [11],4.18 fmol/mg
same,IC50,D(2) dopamine receptor,417 nM
same,Ki,D(2) dopamine receptor,164 nM
same,-Log IC50,[12],< 6
same,-Log IC50,[13],9.25
same,Ki,[13],0.17 nM
NCCc1c[nH]c2ccc(O)cc12 [SEROTONIN],Ki,Rattus norvegicus [14],14100 nM
same,IC50,Rattus norvegicus [14],28200 nM
same,Ki,Rattus norvegicus [15],919 nM
same,IC50,Rattus norvegicus [15],3550 nM
COc1cccc(OC)c1OCCNCC1COc2ccccc2O1 (configuration not stated),Ki,Rattus norvegicus [14],3880 nM
same,IC50,Rattus norvegicus [14],7760 nM
same,Ki,Rattus norvegicus [15],697 nM
same,IC50,Rattus norvegicus [15],2690 nM
CN(C)CCc1c[nH]c2ccc(O)cc12 [BUFOTENINE],Ki,Rattus norvegicus [14],6300 nM
same,IC50,Rattus norvegicus [14],12600 nM
same,Ki,Rattus norvegicus [15],341 nM
same,IC50,Rattus norvegicus [15],1320 nM
COc1ccc(CN(CCN(C)C)c2ccccn2)cc1 [PYRILAMINE],Ki,Rattus norvegicus [14],9980 nM
same,IC50,Rattus norvegicus [14],20000 nM
same,Ki,Rattus norvegicus [15],1030 nM
same,IC50,Rattus norvegicus [15],3980 nM
NC(=O)C1(N2CCCCC2)CCN(CCCC(=O)c2ccc(F)cc2)CC1 [PIPAMPERONE],Ki,Rattus norvegicus [14],9.53 nM
same,IC50,Rattus norvegicus [14],19.1 nM
same,Ki,Rattus norvegicus [15],1.39 nM
same,IC50,Rattus norvegicus [15],5.37 nM
Cc1nc2sccn2c(=O)c1CCN1CCC(=C(c2ccc(F)cc2)c2ccc(F)cc2)CC1 [RITANSERIN],Ki,Rattus norvegicus [14],7.06 nM
same,IC50,Rattus norvegicus [14],14.1 nM
same,Ki,Rattus norvegicus [15],0.9 nM
same,IC50,Rattus norvegicus [15],3.47 nM
